Source: ChEMBL document CHEMBL4732031, “Novel fluorinated ring-fused chlorins as promising PDT agents against melanoma and esophagus cancer” (RSC Med Chem, 2021)
pIC50: −log10 of the molar value.

Legend:
A-375 [1] = test: Cytotoxicity against human A375 cells assessed as cell viability measured after 24 hrs by MTT assay; type: cell-based; settings: A-375, 24 h
In short: (§1)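 Dark control run in A375 (DMEM) or OE19 (RPMI 1640) cells, plated overnight. Sensitizers were diluted from a 1 mg/mL DMSO stock and given at 1 nM–10 μM, with a 1% DMSO vehicle control. Cells were incubated 24 h at 37 °C in the dark, PBS-washed, refed and not irradiated. Read-out was MTT (0.5 mg/mL, 4 h) with formazan dissolved in HCl/isopropanol, as % of vehicle; IC50 taken from dose–response curves.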

OE19 [2] = test: Cytotoxicity against human OE19 cells assessed as cell viability measured after 24 hrs by MTT assay; type: cell-based; settings: OE19, 24 h; in short: as §1
[3] = Drug uptake in human A375 cells at 500 nM incubated for 24 hrs by fluorescence emission spectroscopic analysis; type: ADME, cell-based; settings: a-375, 24 h, 0.5 µM
In short: (§2)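 Cells (5 × 10^5) were exposed to 500 nM sensitizer for 24 h in the dark, then PBS-washed, disrupted in DMSO, scraped and centrifuged. Supernatant fluorescence was read with excitation at 405 and 420 nm. Intracellular concentration was calculated from a calibration curve of each sensitizer in DMSO; mean ± SE.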

A-375 [4] = test: Photocytotoxicity against human A375 cells assessed as cell viability after 24 hrs in presence of light irradiation by MTT assay; type: functional, cell-based; settings: A-375, light or radiation study
In short: (§3)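 A375 (DMEM) or OE19 (RPMI 1640) cells were plated overnight and given sensitizer at 1 nM–10 μM, diluted from a 1 mg/mL DMSO stock, with a 1% DMSO vehicle control. After 24 h dark incubation at 37 °C, cells were PBS-washed and refed.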

OE19 [5] = test: Photocytotoxicity against human OE19 cells assessed as cell viability after 24 hrs in presence of light irradiation by MTT assay; type: functional, cell-based; settings: OE19, light or radiation study; in short: as §3
[6] = Drug uptake in human OE19 cells at 500 nM incubated for 24 hrs by fluorescence emission spectroscopic analysis; type: ADME, cell-based; settings: oe19, 24 h, 0.5 µM; in short: as §2

Drug uptake [3]	Drug uptake [6]	Compound	pIC50 (A-375 [1])	pIC50 (OE19 [2])	pIC50 (A-375 [4])	pIC50 (OE19 [5])
128 nM	–	OCc1nn2c(c1CO)CC1c3nc(c(-c4c(F)c(F)cc(F)c4F)c4ccc([nH]4)c(-c4c(F)c(F)cc(F)c4F)c4nc(c(-c5c(F)c(F)cc(F)c5F)c5ccc([nH]5)c3-c3c(F)c(F)cc(F)c3F)C=C4)C1C2 (stereo not given)	< 5.00	< 5.00	7.14	7.25
–	–	COC(=O)c1nn2c(c1C(=O)OC)CC1c3nc(c(-c4c(F)c(F)c(F)c(F)c4F)c4ccc([nH]4)c(-c4c(F)c(F)c(F)c(F)c4F)c4nc(c(-c5c(F)c(F)c(F)c(F)c5F)c5ccc([nH]5)c3-c3c(F)c(F)c(F)c(F)c3F)C=C4)C1C2 (stereo not given)	< 5.00	< 5.00	5.18	5.25
148 nM	–	COC(=O)c1nn2c(c1C(=O)OC)CC1c3nc(c(-c4c(F)c(F)c(NCCOCCO)c(F)c4F)c4ccc([nH]4)c(-c4c(F)c(F)c(NCCOCCO)c(F)c4F)c4nc(c(-c5c(F)c(F)c(NCCOCCO)c(F)c5F)c5ccc([nH]5)c3-c3c(F)c(F)c(NCCOCCO)c(F)c3F)C=C4)C1C2 (stereo not given)	< 5.00	< 5.00	6.04	6.98
254 nM	202 nM	OCCOCCNc1c(F)c(F)c(-c2c3nc(c(-c4c(F)c(F)c(NCCOCCO)c(F)c4F)c4ccc([nH]4)c(-c4c(F)c(F)c(NCCOCCO)c(F)c4F)c4nc(c(-c5c(F)c(F)c(NCCOCCO)c(F)c5F)c5ccc2[nH]5)C2Cc5c(CO)c(CO)nn5CC42)C=C3)c(F)c1F (stereo not given)	< 5.00	< 5.00	7.89	7.57
